# Shown are actives, neighbours in structure and some others; about 9.5% of the full set was active somewhere.
# M1 ag: M1 muscarinic receptor agonism; CHO-M1 cells, Fluo-4 calcium fluorescence, agonist mode; hits give high values; B-score at 10 µM; 64,000 tested, 3% active; AID 626;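 active = fluorescence rise, raw or as B-score row- and column-corrected plate score, outside the 99.7% band of its plate's samples, either direction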
# Jurkat tox 60K: cytotoxic compounds reducing Jurkat cell viability; 56,000 tested, 1.2% active; Jurkat E6.1 viability, ATP luminescence, 48 h; inhibition, % at 4 µM; AID 463;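 active = inhibition above the mean inhibition of all tested compounds plus 3 SD, cut at about 28% in these data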
# M1 antag: M1 muscarinic receptor (rat) antagonism | P08482 | B-score at 10 µM | 64,000 tested, 3.4% active | CHO-M1 cells, Fluo-4 calcium, ACh EC80 antagonist mode; hits give low values | AID 628;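 active = calcium fluorescence response, raw or row-and-column corrected B-score, differing from the plate sample mean either way at a set confidence level, mostly lower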
# HEK293 NFkB inh: lowers PMA/ionomycin-induced NF-kB signal in HEK293 cells; inhibition, % at 3 µM; 62,000 tested, 0.21% active; HEK-293 NF-kB luciferase reporter, luminescence;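 active = inhibition above the mean of all tested compounds plus 3 SD, cut at about 40% in these data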;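 also: 0% = stimulated DMSO wells and 100% = 10 µM reference inhibitor 5653914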
#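 Reagent: PMA plus ionomycin mix as NF-kB-activating stimulus. Assay system: NF-kB luciferase reporter HEK-293 cells. Technique: luminescence from luciferase substrate reagent. Incubation: 1 h compound pre-incubation, 16 h PMA/ionomycin at 37 °C. Benchmarks: DMSO only as uninhibited control, 10 µM reference inhibitor as full inhibition. Repeats: tested once.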
# D1 allo mod: D1 dopamine receptor (human) allosteric modulation. HEK293 D1, CRE-luciferase, dopamine EC30 potentiation; actives deviate in either direction. P21728. 58,000 tested, 5.9% active. B-score at 10 µM;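 active = luminescence count or its row- and column-corrected plate score outside the 99.7% band of the plate's sample wells, on either side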
# mHtt clearance: mutant huntingtin protein clearance; 47,000 tested, 0.42% active; inhibition, % at 1.5 µM; HeLa Exon1htt(103Q)mCFP, aggregate imaging; zero = plate's median compound well;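 active = inhibition of aggregate fluorescence above about 70%, also judged a hit by eye on the cell image, limit read from the data, passing the limit was not always enough; inconclusive = no rule stated for this call; inactive = not judged a hit on image review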;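 also: cells exposed to compound for three days before fixation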
# M1 agonist conf: confirmation of rat M1 muscarinic receptor agonists. 1,700 tested, 19% active. CHO-M1 cells, Fluo-4 calcium fluorescence, agonist mode; actives lie on both sides. shares compounds with M1 ag. fluorescence change (max-min) at 10 µM;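 active = fluorescence change differs from the solvent-only DMSO control mean at a set confidence level in both duplicate runs; inconclusive = differs from solvent-only control mean in just one of two runs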;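 also: an EC20 dose of acetylcholine follows compound addition during the same imaging run; raw fluorescence intensity difference in instrument units with no normalization to controls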
# M4 ag counter: activates rat M4 receptor in counter-screen for M1 agonists | shares compounds with M1 ag | CHO M4/Gqi5 cells, Fluo-4 calcium fluorescence, agonist mode; actives lie on both sides | fluorescence change (max-min) at 10 µM | 1,700 tested, 9% active | AID 1741;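 active = fluorescence change differing from the plate's solvent-only control wells at 99.7% confidence in both duplicates, whether higher or lower; inconclusive = differs from solvent controls in only one of two duplicates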
# Target sequence (P08485 whole entry, looked up): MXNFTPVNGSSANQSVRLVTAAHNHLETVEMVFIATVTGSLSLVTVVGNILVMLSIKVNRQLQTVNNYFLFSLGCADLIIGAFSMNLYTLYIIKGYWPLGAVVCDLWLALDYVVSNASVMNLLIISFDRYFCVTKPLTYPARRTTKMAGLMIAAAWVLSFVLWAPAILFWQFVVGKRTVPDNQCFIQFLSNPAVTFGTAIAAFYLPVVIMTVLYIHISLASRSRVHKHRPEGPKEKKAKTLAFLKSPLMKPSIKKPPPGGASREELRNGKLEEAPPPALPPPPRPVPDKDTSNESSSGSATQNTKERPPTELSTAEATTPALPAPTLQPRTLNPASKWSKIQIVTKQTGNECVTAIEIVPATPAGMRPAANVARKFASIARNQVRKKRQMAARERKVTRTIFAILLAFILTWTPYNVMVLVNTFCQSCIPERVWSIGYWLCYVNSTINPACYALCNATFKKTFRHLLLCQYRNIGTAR
# Starred values were filed as active, the others as inactive; ? = inconclusive; nt = no result given.
SMILES,M1 ag,Jurkat tox 60K,M1 antag,HEK293 NFkB inh,D1 allo mod,mHtt clearance,M1 agonist conf,M4 ag counter
Cc1cccn2cc(-c3ccccc3)nc12,-0.0378,0.5,-0.313,-36.4,-4.98,nt,nt,nt
O=C(O)c1ccccc1S(=O)(=O)c1ccccc1CO,8.03*,-3.1,-0.00556,13.5,-0.993,nt,-11.9,-45.4
Cc1ccc(NC(=O)CC2S/C(=N/c3nccs3)N(C)C2=O)c(C)c1 (centres undefined),nt,nt,nt,nt,nt,-3.5,nt,nt
CCOC(=O)c1c(N)c(C#N)c2n1CCCC2,nt,nt,nt,nt,nt,20.7,nt,nt
O=C(c1cc2nc(-c3ccccc3)cc(-c3ccccc3)n2n1)N1CCN(C(=O)c2ccco2)CC1,3.45*,1.1,-0.816,26.5,-2.32,-21.3,-19.5,-20.9
COc1ccccc1NC(=O)CSc1nnc(C)o1,2.39*,nt,0.0781,13.4,0.0368,18.2,-11.8,-29
CN(C)/C=N/C(=S)Nc1ccc(Br)cc1F,nt,nt,nt,nt,nt,17.7,nt,nt
CCn1cc(C(=O)NCc2ccccn2)c(=O)c2cc(S(=O)(=O)N3CCCCC3)ccc21,10.9*,12.1,1.21,15.6,0.32,36.2,73.3*,17
CCOC(=O)C1CCCN(C(=O)CCCn2nc(C)n3c(cc4sccc43)c2=O)C1 (centres undefined),42.1*,1.9,-0.672,10.2,1.31,nt,335*,?
Nc1c(C(=O)c2ccccc2)oc2ccc(Br)cc12,-2.22*,-8.2,0.628,-42.7,0.226,nt,?,-36.3
CSc1nc(C)cc(NC(N)=O)n1,-0.51,-5.3,1.09,12.6,0.046,-2.5,nt,nt
CCOCCCNS(=O)(=O)c1ccc(OC)c(Cl)c1Cl,nt,nt,nt,nt,nt,-90.8,nt,nt
O=C(NCC(c1ccc(F)cc1)N1CCOCC1)c1ccc(Br)o1 (centres undefined),-0.0824,nt,-0.193,4.3,0.00425,nt,nt,nt
CCOC(=O)Cc1c(C)nc2cc(-c3ccc(C(C)(C)C)cc3)[nH]n2c1=O,nt,nt,nt,nt,nt,18.4,nt,nt
CCN1C(=O)/C(=C2/SC(C)=C(C)N2CC)SC1=S,3.19*,-0.1,-1.02,3.6,0.592,7.7,-5.14,20
COc1cccc(CC(NC(C)=O)C(=O)NC2CCN(c3nc(C)cc(C)c3C#N)CC2)c1OC (centres undefined),nt,-6.6,nt,8.4,nt,nt,nt,nt
Cc1cccc(NC(=O)c2sc3nc(-c4ccccc4)cn3c2C)n1,2.39*,9.9,-0.717,8.5,0.139,nt,?,-43
Cc1ccc2nc(-c3ccc4c(c3)OCCO4)cc(C(=O)O)c2c1,0.732,-0.1,0.404,-9.8,-1.86,4.3,nt,nt
CCCNC(=O)CC(NS(=O)(=O)c1ccc(Cl)cc1)c1ccco1 (centres undefined),1.19,-3.1,-0.605,19.1,-0.422,41.9,nt,nt
COc1ccccc1-n1c(SCC(=O)NC2CCCCC2)nc2c(c1=O)SCC2,0.0162,-0.8,0.483,16.2,-1.32,nt,nt,nt
CCOC(=O)C1CCN(S(=O)(=O)c2c(C)n(C)c(=O)n(C)c2=O)CC1,1.01,-0.6,-0.0332,8.0,-0.858,19.3,nt,nt
O=C(O)[C@@H](c1ccccc1)N1Cc2ccccc2C1=O,3.03*,-2.0,-0.254,21.1,-0.19,nt,?,-31.4
O=C(OCC(=O)N1CCN(C(=O)c2ccco2)CC1)c1ccccc1OCc1ccc(Cl)cc1,4.46*,-10.8,0.0829,7.9,-1.78,nt,-17.8,?
Cc1c(C(=O)NCC2COc3ccccc3O2)oc2ccc(S(=O)(=O)N3CCOCC3)cc12 (centres undefined),16*,nt,-2.42*,29.2,nt,nt,-12.6,?
Clc1ccc(Cn2ncc3c(N4CCOCC4)ncnc32)cc1,4.57*,1.6,-0.00635,4.0,-0.295,-24.5,?,9.34
SMILES,M1 ag,Jurkat tox 60K,M1 antag,HEK293 NFkB inh,D1 allo mod,mHtt clearance,M1 agonist conf,M4 ag counter
Cc1ccc2c(c1)nnn2C1CCN(S(=O)(=O)c2ccc(C(=O)N(C)C)cc2)CC1,nt,7.9,nt,10.7,nt,nt,nt,nt
C=CCNS(=O)(=O)c1cccc2cc(C(=O)O)c(O)cc12,3.58*,-8.7,0.184,12.7,-0.587,-2.6,14.9,9.02
Cc1cccc(C(CC(=O)N2CCCC2)c2ccccc2)c1O (centres undefined),4.14*,2.4,0.0381,5.6,nt,nt,4.05,-2.5
c1ccc2c(c1)nc(N1CCOCC1)c1nnnn12,6.36*,-0.2,0.332,-2.9,nt,nt,33.5,19.6
COc1ccc(Nc2ncc3c(n2)CC(c2ccc(C)cc2)CC3=O)cc1 (centres undefined),nt,nt,nt,nt,nt,65.4,nt,nt
O=c1c(C=NCCCn2ccnc2)c(-c2ccccc2)[nH]n1-c1nc2ccccc2s1,5.24*,nt,-1.12,nt,1.56,-23.3,-4.57,-18.3
O=C(c1ccc(-c2ccccc2)cc1)N1CCCC1,-0.00391,-6.8,0.279,17.8,-1.03,-13.6,nt,nt
CCOc1c(C#N)c(C#N)c2nc(C)cc(C)n12,-0.86,-4.4,-1.38,0.1,1.45,-90.8,nt,nt
CCOC(=O)C1CCN(c2nc3ccccc3nc2C(C#N)C(=O)OC(C)COC)CC1 (centres undefined),6.21*,nt,-0.0913,nt,nt,nt,?,-52.4
CC(C)C12CN3CC(C(C)C)(CN(C1)C3c1ccccc1)C2O (centres undefined),-0.23,14.5,-0.124,11.9,0.0236,16.3,nt,nt
CCN=C(NCC)SC1CC(=O)N(c2ccccc2)C1=O (centres undefined),10.1*,0.6,-2.08,4.4,-1.29,-65.8,-10.6,-27.6
COc1ccc(OCC(=O)N2CCN(c3nnc(-c4ccccc4)c4ccccc34)CC2)cc1,7.32*,14.0,-7*,17.1,-0.814,-21.6,?,-70.6
CN(C)CCNc1nc2c(c(=O)[nH]c(=O)n2C)n1CC(O)COc1ccc(Cl)cc1Cl (centres undefined),4.22*,10.4,0.0162,9.1,-0.749,-1.4,-7.58,-24.3
O=C(Nc1ccc2nc(-c3ccc(Br)o3)[nH]c2c1)c1cccs1,1.21,10.8,-0.395,11.9,-1.71,6.2,nt,nt
CCOC(=O)c1ccc(NS(=O)(=O)c2cnc[nH]2)cc1,-0.929,1.2,0.167,13.5,0.0703,nt,nt,nt
CCc1nc2scc(-c3cccs3)c2c(=O)o1,nt,nt,nt,nt,nt,-5.2,nt,nt
Fc1cccc(Oc2nc3ccccc3n3cccc23)c1,nt,nt,nt,nt,nt,-6.6,nt,nt
CCn1c(=O)cc(OCC(=O)Nc2ccccc2C#N)c2ccccc21,2.23*,-15.9,-1.11,-3.8,-1.23,-8.5,?,-43
Cc1cc(C)c2cc(C#N)c(SCC(=O)NCC3CCCO3)nc2c1 (centres undefined),2.64*,6.1,-0.436,30.4,nt,-37.6,?,?
